Experimental data: ChEMBL document CHEMBL1153760, “Identification and structure-activity relationships of chromene-derived selective estrogen receptor modulators for treatment of postmenopausal symptoms” (J Med Chem, 2009)
Activity calls are given as the source filed them. The rule behind the calls is not given here.

Assays:
Rattus norvegicus [1] = test: Increase in vaginal fluidity in ovariectomized rat at 1.4 mg/kg, po administered daily measured after 6 weeks by cytology analysis; type: functional, organism-based; parameters: dose 1.4 mg/kg
Rattus norvegicus [2] = test: Metabolite Cmax in rats after 10 mg/kg JNJ-1968990 oral dose; type: ADME, organism-based; parameters: dose 10 mg/kg, route oral; conditions: in vivo
Summary of the method: (§1)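 Single-dose rat pharmacokinetics. IV dosing at 1-3 mg/kg as a solution in 10% β-cyclodextrin; oral gavage at 10 mg/kg as a uniform suspension in 0.5% methylcellulose. Blood (0.5 mL) collected into heparinized tubes by orbital sinus puncture after dosing. Plasma extracted into acetonitrile with an internal standard and analysed by LC-MS-MS against standards to obtain PK parameters.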

Rattus norvegicus [3] = test: Metabolic stability in rat assessed as 2-Methoxy-5R-(-)-[4-(2-piperidin-1-ylethoxy)-phenyl]-11,12-dihydro-5H-6,13-dioxabenzo[3,4]cyclohepta[1,2-a]-naphthalen-8-ol Tmax at 10 mg/kg, po administered as single dose by LC-MS/MS analysis; type: ADME, organism-based; parameters: dose 10 mg/kg, route oral; conditions: in vivo; summary of the method: as §1
Estrogen receptor [4] = target: T1, Estrogen receptor (Homo sapiens, UniProt P03372); test: Antagonist activity at estrogen receptor in human Ishikawa cells assessed as 17-beta-estradiol-induced alkaline phosphatase activity after 3 days by chemiluminescence assay; type: functional, cell-based
T1 sequence (P03372 whole entry): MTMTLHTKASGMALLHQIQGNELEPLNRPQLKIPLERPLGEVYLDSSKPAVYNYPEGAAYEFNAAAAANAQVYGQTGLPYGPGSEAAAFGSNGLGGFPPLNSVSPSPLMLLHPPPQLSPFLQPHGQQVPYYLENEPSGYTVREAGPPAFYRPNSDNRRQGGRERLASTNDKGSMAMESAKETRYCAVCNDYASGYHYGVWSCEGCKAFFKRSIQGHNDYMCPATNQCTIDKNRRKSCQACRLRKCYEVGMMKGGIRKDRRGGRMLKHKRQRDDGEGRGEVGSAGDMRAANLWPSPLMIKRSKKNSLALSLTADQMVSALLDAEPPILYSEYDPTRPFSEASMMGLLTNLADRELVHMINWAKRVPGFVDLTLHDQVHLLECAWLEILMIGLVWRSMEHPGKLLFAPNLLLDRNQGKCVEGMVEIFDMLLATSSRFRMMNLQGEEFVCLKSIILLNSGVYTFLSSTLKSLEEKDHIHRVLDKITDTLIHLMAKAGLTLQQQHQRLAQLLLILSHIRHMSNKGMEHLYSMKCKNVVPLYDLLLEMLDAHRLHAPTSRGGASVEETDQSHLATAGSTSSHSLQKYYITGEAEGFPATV

[5] = Tmax in rat at 10 mg/kg, po administered as single dose by LC-MS/MS analysis; type: ADME, organism-based; parameters: dose 10 mg/kg, route oral; conditions: in vivo; summary of the method: as §1
Estrogen receptor [6] = target: T1, Estrogen receptor; test: Displacement of radiolabeled estrogen from estrogen receptor alpha by scintillation counting
Rattus norvegicus [7] = test: Metabolite Cmax in rats after 2 mg/kg JNJ-1968990 intravenous dose; type: ADME, organism-based; parameters: dose 2 mg/kg, route intravenous; conditions: in vivo; summary of the method: as §1
Rattus norvegicus [8] = test: Increase in vaginal secretion in ovariectomized rat at 0.1 to 1 mg/kg, po administered daily measured after 2 weeks by cytology analysis; type: functional, organism-based
Summary of the method: (§2)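 Ovariectomized adult female rats dosed daily by oral gavage (0.5% Methocel suspension) for 2 or 6 weeks from 24 h after surgery. Vaginal fluid collected with a cotton swab and its absolute weight determined per animal.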

Rattus norvegicus [9] = test: Estrogenic activity in ovariectomized rat assessed as minor increase in uterine epithelial thickness at 0.1 to 1 mg/kg, po administered daily measured after 6 week by immunohistochemical analysis; type: functional, organism-based
Rattus norvegicus [10] = test: Decrease in plasma cholesterol level in po dosed ovariectomized rat osteopenia model administered daily measured after 2 weeks; type: functional, organism-based
Rattus norvegicus [11] = species on record: Rattus norvegicus; test: animal or person; type: functional; conditions: Uterus, 72 h, route oral
Rattus norvegicus [12] = test: Increase in uterine weight in po dosed ovariectomized rat osteopenia model administered daily measured after 2 weeks; type: functional, organism-based
Estrogen receptor beta = Estrogen receptor beta (Homo sapiens, UniProt Q92731); test: Inhibition of fluormone ES2 binding to estrogen receptor beta after 1 hr by fluorescence polarization assay
[13] = Half life in rat at 10 mg/kg, po administered as single dose by LC-MS/MS analysis; type: ADME, organism-based; parameters: dose 10 mg/kg, route oral; conditions: in vivo; summary of the method: as §1
Rattus norvegicus [14] = test: Metabolic stability in rat assessed as 2-Methoxy-5R-(-)-[4-(2-piperidin-1-ylethoxy)-phenyl]-11,12-dihydro-5H-6,13-dioxabenzo[3,4]cyclohepta[1,2-a]-naphthalen-8-ol Tmax at 2 mg/kg, iv administered as single dose by LC-MS/MS analysis; type: ADME, organism-based; parameters: dose 2 mg/kg, route intravenous; conditions: in vivo; summary of the method: as §1
[15] = Oral bioavailability in rat at 10 mg/kg administered as single dose by LC-MS/MS analysis; type: ADME, organism-based; conditions: in vivo; summary of the method: as §1
[16] = AUC in rat at 10 mg/kg, po administered as single dose by LC-MS/MS analysis; type: ADME, organism-based; parameters: dose 10 mg/kg, route oral; conditions: plasma; summary of the method: as §1
[17] = Cmax in rats after 10 mg/kg oral dose; type: ADME, organism-based; parameters: dose 10 mg/kg, route oral; conditions: rat, in vivo; summary of the method: as §1
Rattus norvegicus [18] = test: Decrease in bone resorption in ovariectomized rat assessed as decrease in urine deoxypyridinoline level at 0.1 to 1 mg/kg, po administered daily measured after 2 weeks; type: functional, organism-based
Summary of the method: (§3)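 Adult (>6 months) female rats, housed singly on a casein-based diet, ovariectomized under sterile conditions and anesthesia; 6-14 per group. From 24 h after surgery, daily oral gavage of an aqueous suspension in 0.5% Methocel for 2 or 6 weeks. […] Urine deoxypyridinoline measured as bone-resorption marker.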

Rattus norvegicus [19] = test: Decrease in plasma cholesterol level in ovariectomized rat osteopenia model at 0.01 to 0.1 mg/kg, po administered daily measured after 6 weeks; type: functional; parameters: scale not given: the % may be the effect or the level left; conditions: dose mg/kg 0.01-0.1
[20] = Cmax in rats after 2 mg/kg intravenous dose; type: ADME, organism-based; parameters: dose 2 mg/kg, route intravenous; conditions: rat, in vivo; summary of the method: as §1
Rattus norvegicus [21] = test: Decrease in plasma cholesterol level in ovariectomized rat osteopenia model at 0.3 mg/kg, po administered daily measured after 6 weeks; type: functional; parameters: scale not given: the % may be the effect or the level left
Rattus norvegicus [22] = test: Decrease in plasma cholesterol level in ovariectomized rat osteopenia model at 0.003 to 0.3 mg/kg, po administered daily measured after 2 weeks; type: functional, organism-based
Rattus norvegicus [23] = test: Decrease in bone resorption in ovariectomized rat assessed as decrease in urine deoxypyridinoline level at 0.003 to 0.3 mg/kg, po administered daily measured after 6 weeks; type: functional, organism-based; summary of the method: as §3
Rattus norvegicus [24] = test: Estrogenic activity in ovariectomized rat assessed as increase in uterine epithelial thickness at 0.1 mg/kg, po administered daily measured after 6 week by immunohistochemical analysis; type: functional, organism-based; parameters: dose 0.1 mg/kg
Rattus norvegicus [25] = test: Effect on bone turnover in po dosed ovariectomized rat assessed as prevention of tibial bone loss administered daily measured after 6 weeks by ex vivo peripheral quantitative computerized tomography; type: functional, organism-based
Rattus norvegicus [26] = test: Increase in vaginal fluidity in ovariectomized rat at 0.1 mg/kg, po administered daily measured after 6 weeks by cytology analysis; type: functional, organism-based; parameters: dose 0.1 mg/kg; summary of the method: as §2
Rattus norvegicus [27] = test: Increase in vaginal fluidity in po dosed ovariectomized rat administered daily measured after 2 weeks […]; type: functional, organism-based; summary of the method: as §2
Rattus norvegicus [28] = test: Estrogenic activity in ovariectomized rat assessed as minor increase in uterine epithelial thickness at 0.001 to 0.3 mg/kg, po administered daily measured after 6 week by immunohistochemical analysis; type: functional, organism-based
Rattus norvegicus [29] = test: Decrease in tail skin temperature rise in morphine-addicted Sprague-Dawley rat hot flush model at 0.01 to 10 mg/kg, po administered daily measured for 60 mins after naloxone-induced morphine withdrawal; type: functional, organism-based
Summary of the method: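 Ovariectomized adult female Sprague-Dawley rats (3 months), 8-25 per group; oral gavage starting 6 days post-ovariectomy, sesame oil vehicle, suspension. Morphine given sc at 75 and 150 mg on treatment days 3 and 5. On the last day, under ketamine (80 mg/kg, im), tail thermistor; baseline about 20 min, then naloxone 2.0 mg/kg sc and tail skin temperature recorded 60 min. Multiple comparisons at each time point.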

[30] = AUC in rat at 2 mg/kg, iv administered as single dose by LC-MS/MS analysis; type: ADME, organism-based; parameters: dose 2 mg/kg, route intravenous; conditions: plasma; summary of the method: as §1
Rattus norvegicus [31] = test: Increase in uterine weight in po dosed ovariectomized rat osteopenia model administered daily measured after 6 weeks; type: functional, organism-based
[32] = Half life in rat at 2 mg/kg, iv administered as single dose by LC-MS/MS analysis; type: ADME, organism-based; parameters: dose 2 mg/kg, route intravenous; conditions: in vivo; summary of the method: as §1
Rattus norvegicus [33] = test: Effect on bone turnover in ovariectomized rat assessed as prevention of tibial bone density at 0.3 mg/kg, po administered daily measured after 6 weeks by ex vivo peripheral quantitative computerized tomography; type: functional, organism-based; parameters: dose 0.3 mg/kg
Rattus norvegicus [34] = test: Decrease in plasma cholesterol level in ovariectomized rat osteopenia model at 0.03 mg/kg, po administered daily measured after 6 weeks; type: functional; parameters: scale not given: the % may be the effect or the level left
[35] = Tmax in rat at 2 mg/kg, iv administered as single dose by LC-MS/MS analysis; type: ADME, organism-based; parameters: dose 2 mg/kg, route intravenous; conditions: in vivo; summary of the method: as §1
Rattus norvegicus [36] = test: Increase in uterine weight in ovariectomized rat osteopenia model at 1 mg/kg, po administered daily measured after 6 weeks; type: functional, organism-based; parameters: dose 1 mg/kg

Chain of Estrogen receptor beta (Q92731 whole entry): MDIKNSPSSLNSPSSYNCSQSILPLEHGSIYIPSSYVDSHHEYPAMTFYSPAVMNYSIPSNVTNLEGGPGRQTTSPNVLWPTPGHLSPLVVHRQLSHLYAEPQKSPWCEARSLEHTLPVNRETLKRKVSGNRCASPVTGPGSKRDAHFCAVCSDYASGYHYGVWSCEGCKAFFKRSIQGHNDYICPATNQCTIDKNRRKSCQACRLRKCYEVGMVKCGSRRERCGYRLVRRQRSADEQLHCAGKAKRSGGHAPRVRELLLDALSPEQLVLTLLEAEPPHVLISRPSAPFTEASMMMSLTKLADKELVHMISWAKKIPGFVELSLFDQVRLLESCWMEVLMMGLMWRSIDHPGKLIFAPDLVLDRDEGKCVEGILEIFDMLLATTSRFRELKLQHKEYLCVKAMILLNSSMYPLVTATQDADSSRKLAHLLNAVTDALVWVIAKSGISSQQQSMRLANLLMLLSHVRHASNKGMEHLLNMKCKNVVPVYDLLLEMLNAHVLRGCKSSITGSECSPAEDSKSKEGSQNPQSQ

Q: Which Activity (Rattus norvegicus [1]) does the source give for `COc1ccc2c(c1)OCCC1=C2[C@@H](c2ccc(OCCN3CCCCC3)cc2)Oc2cc(O)ccc21` here?
A: Active

Q: What about the Cmax_metabolite (Rattus norvegicus [2]) of the same compound?
A: 91.4 ng/mL

Q: And the Tmax (Rattus norvegicus [3])?
A: 8 h

Q: What about the IC50 (Estrogen receptor [4]) of the same compound?
A: 76 nM

Q: And the Tmax [5]?
A: 6 h

Q: What about the IC50 (Estrogen receptor [6]) of the same compound?
A: 5.8 nM

Q: What about the Cmax_metabolite (Rattus norvegicus [7]) of the same compound?
A: 15.2 ng/mL

Q: And the Activity (Rattus norvegicus [8])?
A: inactive

Q: What about the Activity (Rattus norvegicus [9]) of the same compound?
A: Active

Q: And the Activity (Rattus norvegicus [10])?
A: Active

Q: And the inhibition in vivo at 1 mg/kg (Rattus norvegicus [11])?
A: 130%

Q: And the Activity (Rattus norvegicus [12])?
A: inactive

Q: And the IC50 (Estrogen receptor beta)?
A: 99 nM

Q: And the half-life [13]?
A: 18.6 h

Q: And the Tmax (Rattus norvegicus [14])?
A: 8 h

Q: And the bioavailability [15]?
A: 61%

Q: And the AUC [16]?
A: 6730 ng·h/mL

Q: And the Cmax [17]?
A: 228 ng/mL

Q: What about the Activity (Rattus norvegicus [18]) of the same compound?
A: Active

Q: With `COc1ccc2c(c1)O[C@H](c1ccc(OCCN3CCCCC3)cc1)C1=C2CCOc2cc(OC)ccc21` as the compound, how does the Activity (Rattus norvegicus [19]) read?
A: 60%

Q: And the Cmax [20]?
A: 1040 ng/mL

Q: And the Activity (Rattus norvegicus [21])?
A: 50%

Q: And the Activity (Rattus norvegicus [22])?
A: Active

Q: What about the IC50 (Estrogen receptor [4]) of the same compound?
A: 1740 nM

Q: What about the Tmax [5] of the same compound?
A: 5 h

Q: And the Activity (Rattus norvegicus [23])?
A: Active

Q: And the Activity (Rattus norvegicus [24])?
A: Active

Q: And the Activity (Rattus norvegicus [25])?
A: Dose-dependent effect

Q: What about the Activity (Rattus norvegicus [26]) of the same compound?
A: Active

Q: And the Activity (Rattus norvegicus [27])?
A: Dose-dependent effect

Q: And the IC50 (Estrogen receptor [6])?
A: 64 nM

Q: What about the Activity (Rattus norvegicus [28]) of the same compound?
A: Active

Q: What about the Activity (Rattus norvegicus [29]) of the same compound?
A: Active

Q: And the AUC [30]?
A: 1390 ng·h/mL

Q: What about the inhibition in vivo at 1 mg/kg (Rattus norvegicus [11]) of the same compound?
A: 121%

Q: What about the Activity (Rattus norvegicus [31]) of the same compound?
A: Dose-dependent effect

Q: And the half-life [32]?
A: 5.82 h

Q: And the IC50 (Estrogen receptor beta)?
A: Not Active

Q: And the half-life [13]?
A: 7.2 h

Q: What about the Activity (Rattus norvegicus [33]) of the same compound?
A: Active

Q: What about the bioavailability [15] of the same compound?
A: 30.8%

Q: What about the AUC [16] of the same compound?
A: 2270 ng·h/mL

Q: And the Cmax [17]?
A: 168 ng/mL

Q: And the Activity (Rattus norvegicus [34])?
A: 50%

Q: And the Tmax [35]?
A: 4.8 min

Q: What about the Activity (Rattus norvegicus [36]) of the same compound?
A: inactive
